{"data": "Measurements gathered from unrelated publications", "RET": "Proto-oncogene tyrosine-protein kinase receptor Ret (RET, Homo sapiens, UniProt P07949)", "RET V804L": "Proto-oncogene tyrosine-protein kinase receptor Ret (RET, Homo sapiens, UniProt P07949, V804L)", "RET V804M": "Proto-oncogene tyrosine-protein kinase receptor Ret (RET, Homo sapiens, UniProt P07949, V804M)", "note": "Lines come from different studies, so protocols differ."}
{"Structure (SMILES)": "Cc1cccc(NC(=O)CNC(=O)c2ccccc2NS(=O)(=O)c2ccc3[nH]c(=O)[nH]c3c2)c1C", "target": "RET", "observed": "enzyme activity", "mode": "inhibitor", "method": "radiometric", "concentration": "10 µM", "quantity": "remaining activity", "value": "85.9%"}
{"Structure (SMILES)": "CCOCCn1cc(C(=O)Nc2ccc(-n3nc(-c4cccnc4)cc3C(F)(F)F)cn2)ccc1=O", "target": "RET V804L", "observed": "cell-free assay", "method": "competition with immobilised ligand", "concentration": "1 µM", "quantity": "remaining binding", "value": "97%"}
{"Structure (SMILES)": "O=C1NC(=O)c2cc(Nc3ccc(F)cc3)c(Nc3ccc(F)cc3)cc21", "target": "RET", "observed": "cell-free assay", "concentration": "0.5 µM", "quantity": "remaining signal", "value": "104%"}
{"Structure (SMILES)": "Cc1ccc(C(=O)Nc2ccc(CN3CCN(C)CC3)c(C(F)(F)F)c2)cc1C#Cc1cnc2cccnn12", "target": "RET V804M", "observed": "enzyme activity", "concentration": "23.5 nM", "quantity": "remaining activity", "value": "8.4%"}
{"Structure (SMILES)": "C#Cc1cccc(Nc2ncnc3cc(OCCOC)c(OCCOC)cc23)c1", "target": "RET", "observed": "cell-free assay", "concentration": "0.5 µM", "quantity": "remaining signal", "value": "48.6%"}
{"Structure (SMILES)": "CCCOc1ccc(OC)c(F)c1C(=O)c1ccc(C(=O)N[C@@H]2CNC[C@H]2NC(=O)c2ccc3[nH]ncc3c2)cc1", "target": "RET V804M", "observed": "enzyme activity", "mode": "inhibitor", "concentration": "10 µM", "quantity": "remaining activity", "value": "4%"}
{"Structure (SMILES)": "CNC(=O)c1cc(Oc2ccc(NC(=O)Nc3ccc(Cl)c(C(F)(F)F)c3)cc2)ccn1", "target": "RET", "observed": "cell-free assay", "concentration": "0.5 µM", "quantity": "remaining signal", "value": "1.78%"}
{"Structure (SMILES)": "O=C(COc1ccc(Cl)cc1C(=O)Nc1ccccc1)Nc1cc(Cl)ccc1-n1cncn1", "target": "RET", "observed": "enzyme activity", "mode": "inhibitor", "method": "radiometric", "concentration": "0.1 µM", "quantity": "remaining activity", "value": "107%"}
{"Structure (SMILES)": "O=C1CCc2cc(Nc3cc(OC4CCOCC4)c([N+](=O)[O-])cc3Cl)ccc2N1", "target": "RET V804M", "observed": "cell-free assay", "method": "competition with immobilised ligand", "concentration": "1 µM", "quantity": "remaining binding", "value": "100%"}
{"Structure (SMILES)": "Cc1ccc(NC(=O)c2ccc(C)c(C(F)(F)F)c2)cc1C#Cc1nn(C2CCC(O)CC2)c2ncnc(N)c12 (centres unmarked)", "target": "RET", "observed": "cell-free assay", "concentration": "10 µM", "quantity": "remaining signal", "value": "2%"}
{"Structure (SMILES)": "COCC(=O)Nc1cc(C(=O)NCc2ccc(C)c(F)c2)cc2ncn(CCc3ccccc3)c12", "target": "RET", "observed": "enzyme activity", "mode": "inhibitor", "method": "radiometric", "concentration": "0.1 µM", "quantity": "remaining activity", "value": "133%"}
{"Structure (SMILES)": "Nc1ncnc2occ(-c3ccc(NC(=O)Nc4cc(C(F)(F)F)ccc4F)cc3)c12", "target": "RET V804L", "observed": "cell-free assay", "concentration": "20 µM", "quantity": "remaining signal", "value": "0%"}
{"Structure (SMILES)": "CNC(=O)Nc1ccc2c(c1)[C@@]1(CC2)OC(=O)N(CC(=O)N(Cc2ccc(F)cc2)[C@@H](C)C(F)(F)F)C1=O", "target": "RET V804L", "observed": "cell-free assay", "method": "competition with immobilised ligand", "concentration": "1 µM", "quantity": "remaining binding", "value": "94%"}
{"Structure (SMILES)": "CC/C(=N\\NC(=O)NCc1cccc(O)c1)c1ccc(O)c(C)c1O", "target": "Proto-oncogene tyrosine-protein kinase receptor Ret (RET, Homo sapiens, UniProt P07949, G691S)", "observed": "enzyme activity", "mode": "inhibitor", "concentration": "0.1 µM", "quantity": "inhibition", "value": "5.6%"}
{"Structure (SMILES)": "Cc1cc(NC(=O)c2cccc3cc(-c4cccc5[nH]nc(N)c45)ccc23)ccc1F", "target": "RET", "observed": "enzyme activity", "mode": "inhibitor", "concentration": "0.1 µM", "quantity": "activity vs control", "value": "37%"}
{"Structure (SMILES)": "COc1ccc(CN2C3CC2CN(c2ccc(-c4cc(OCC(C)(C)O)cn5ncc(C#N)c45)cn2)C3)cn1", "target": "RET", "observed": "thermal stability", "method": "DSF", "concentration": "10 µM", "quantity": "ΔTm", "value": "9.5 °C"}
{"Structure (SMILES)": "CC(C)(O)c1cncc(-c2nc3ccc(F)cc3n2C2CC2)c1", "target": "RET", "observed": "cell-free assay", "method": "competition with immobilised ligand", "concentration": "1 µM", "quantity": "remaining binding", "value": "100%"}
{"Structure (SMILES)": "COc1cc2ncnc(Nc3ccc(Oc4ccccc4)cc3C)c2cc1OC", "target": "RET V804L", "observed": "enzyme activity", "mode": "inhibitor", "concentration": "1 µM", "quantity": "inhibition", "value": "3%"}
{"Structure (SMILES)": "COc1cc(NC(=O)Nc2cccc(Br)c2)cc2sc(NC(=O)c3ccccc3)nc12", "target": "RET", "observed": "enzyme activity", "mode": "inhibitor", "method": "radiometric", "concentration": "10 µM", "quantity": "remaining activity", "value": "127%"}
{"Structure (SMILES)": "CO[C@]1(C(=O)N[C@@H](C)c2ccc(-n3cc(F)cn3)nc2)CC[C@H](c2nc(C)cc(Nc3cc(C)[nH]n3)n2)CC1", "target": "Proto-oncogene tyrosine-protein kinase receptor Ret (RET, Homo sapiens, UniProt P07949, L772A)", "observed": "thermal stability", "method": "DSF", "concentration": "10 µM", "quantity": "ΔTm", "value": "11.7 °C"}
{"Structure (SMILES)": "CS(=O)(=O)CCNCc1ccc(-c2ccc3ncnc(Nc4ccc(OCc5cccc(F)c5)c(Cl)c4)c3c2)o1", "target": "RET", "observed": "cell-free assay", "concentration": "0.5 µM", "quantity": "remaining signal", "value": "99.8%"}
{"Structure (SMILES)": "Cc1ccc(NC(=O)Nc2cc3c(cc2Oc2ccccc2)n(C)c(=O)n3C)cc1C", "target": "RET", "observed": "enzyme activity", "mode": "inhibitor", "method": "radiometric", "concentration": "10 µM", "quantity": "remaining activity", "value": "128%"}
{"Structure (SMILES)": "CCCCN(CCCC)C(=O)CN1C[C@H](c2cc(OC)c3c(c2)OCO3)[C@@H](C(=O)O)[C@@H]1CC(C)(C)CCC", "target": "Proto-oncogene tyrosine-protein kinase receptor Ret (RET, Homo sapiens, UniProt P07949, M918T)", "observed": "cell-free assay", "method": "competition with immobilised ligand", "concentration": "1 µM", "quantity": "remaining binding", "value": "100%"}
{"Structure (SMILES)": "Cc1ccc(-c2nn3c(=O)cc(CNC(=O)Nc4ccc(C)c(Cl)c4)nc3s2)cc1", "target": "RET", "observed": "enzyme activity", "mode": "inhibitor", "method": "radiometric", "concentration": "0.1 µM", "quantity": "remaining activity", "value": "116%"}
{"Structure (SMILES)": "COc1ccc2c(c1)O[C@H](c1ccc(OC)c(OC)c1)C[C@@H]2NC(=O)C1(c2ccc3c(c2)OC(F)(F)O3)CC1", "target": "RET V804M", "observed": "cell-free assay", "method": "competition with immobilised ligand", "concentration": "1 µM", "quantity": "remaining binding", "value": "100%"}
{"Structure (SMILES)": "CC(=O)Nc1cccc2c1CCN(C(=O)CCNC(=O)c1ccsc1)C2", "target": "RET", "observed": "enzyme activity", "mode": "inhibitor", "method": "radiometric", "concentration": "10 µM", "quantity": "remaining activity", "value": "90.8%"}
{"Structure (SMILES)": "O=c1nc(-c2ccccn2)sc2ccccc12", "target": "RET V804M", "observed": "binding", "method": "competition with immobilised ligand", "concentration": "1 µM", "quantity": "remaining binding", "value": "100%"}
{"Structure (SMILES)": "COC(=O)c1cccc(NC(=O)Nc2cc(C)c3nc(NC(=O)c4ccccc4)sc3c2)c1", "target": "RET", "observed": "enzyme activity", "mode": "inhibitor", "method": "radiometric", "concentration": "10 µM", "quantity": "remaining activity", "value": "103%"}
{"Structure (SMILES)": "NS(=O)(=O)c1cc(NC(=O)Cc2ccccc2)ccc1Oc1cccc(Cl)c1", "target": "RET V804M", "observed": "cell-free assay", "method": "competition with immobilised ligand", "concentration": "1 µM", "quantity": "remaining binding", "value": "100%"}
